Data as given in the RNAGym collection of RNA variant scans (doi:10.1126/science.aae0568).
Variants at the floor of the assay were thinned out.

B1: tRNA (parent)
chain: GUUCCGUUGGCGUAAUGGUAACGCGUCUCCCUCCUAAGGAGAAGACUGCGGGUUCGAGUCCCGUACGGAACG

Variants of: B1
Experiment: yeast fitness relative to wild type (ratio to wild type); higher = fitter; tRNA-Arg(CCU), competitive growth, 37 C, YPD
Summary of the method: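 Start and end populations of a pooled competition were compared by 100-nucleotide paired-end sequencing of gene amplicons. The Saccharomyces cerevisiae strains carried tRNA-Arg(CCU) gene variants at the native genomic locus, synthesised with a 3% per-site mutation rate at 69 sites, and competed in YPD at 37°C for 24 hours in six parallel replicates. Darwinian fitness relative to wild type was based on the change in genotype frequencies. Genotypes required ≥ 100 starting reads, and estimates < 0.5 were set to 0.5.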

| Variant | yeast fitness |
| --- | --- |
| GUUCCGUUGGCGUAAUGGUAACGCGUCUCCCUCCUAAGGAGUAGACUGCGGGUUCGAGACCCGGACGGAACG [A42U U59A U64G] | ≤ 0.5 |
| GUUCCGUUGGCGUAAUGGUAACGCGUCUCCCUCCUAAGGAGUAGACUGCGGGUUCGAGUCCCGCACGGAACG [A42U U64C] | 1.05 |
| GUUCCGUUGGCGUAAUGGUAACGCGUCUCCCUCCUAAGGAGUAGACAGCGGGAUCGAGUCCCGUACGGAACG [A42U U47A U53A] | 0.727 |
| GUUCCGUUGGCGUAAUGGUAACGCGUCUCCCUCCUAAGGAGUACACUGCGGGUACGAGUCCCGUACGGAACG [A42U G44C U54A] | ≤ 0.5 |
| GUUCCGUUGGCGUAAUGGUAACGCGUCUCCCUCCUAAGGAGUAGACUGCGGGUUCAAGUCCCGUACGGAACG [A42U G56A] | 1.02 |
| GUUCCGUUGGCGUAAUGGUAACGCGUCUCCCUCCUAAGGAGACGACUGCGCGUUCGAGUCCCGUACGGAACG [A43C G51C] | 0.587 |
| GUUCCGUUGGCGUAAUGGUAACGCGUCUCCCUCCUAAGGAGACGACUGCGAGUUCGAGUCCCGUACGGAACG [A43C G51A] | 0.809 |
| GUUCCGUUGGCGUAAUGGUAACGCGUCUCCCUCCUAAGGAGUAGACGGCGGGUUCGCGUCACGUACGGAACG [A42U U47G A57C C61A] | ≤ 0.5 |
| GUUCCGUUGGCGUAAUGGUAACGCGUCUCCCUCCUAAGGAGUAGACUGCGGGUUCGAAUCGCGUACGGAUCG [A42U G58A C61G A70U] | ≤ 0.5 |
| GUUCCGUUGGCGUAAUGGUAACGCGUCUCCCUCCUAAGGAGACGACUGCGGGUUCGAGUCCCCUACAGAACG [A43C G63C G67A] | ≤ 0.5 |
| GUUCCGUUGGCGUAAUGGUAACGCGUCUCCCUCCUAAGGAGACGACUGCGGGUUCGCGUCCCGUACGGAACG [A43C A57C] | 0.681 |
| GUUCCGUUGGCGUAAUGGUAACGCGUCUCCCUCCUAAGGAGACGACUGCGGGUUCGGGUCCCGUACGGAACG [A43C A57G] | 0.744 |
| GUUCCGUUGGCGUAAUGGUAACGCGUCUCCCUCCUAAGGAGACGACUGAGGGUUCGAGUCCCGUAAGGAACG [A43C C49A C66A] | ≤ 0.5 |
| GUUCCGUUGGCGUAAUGGUAACGCGUCUCCCUCCUAAGGAGUAGACUACGGGUUCGAGUCGCGUAGGGAACG [A42U G48A C61G C66G] | ≤ 0.5 |
| GUUCCGUUGGCGUAAUGGUAACGCGUCUCCCUCCUAAGGAGACGACUCCGGGUUCGGGUCCCGUACGGAACG [A43C G48C A57G] | 0.817 |
| GUUCCGUUGGCGUAAUGGUAACGCGUCUCCCUCCUAAGGAGUAGACUGCGGGAUCGAGUCCCGUACGGAACG [A42U U53A] | 0.565 |
| GUUCCGUUGGCGUAAUGGUAACGCGUCUCCCUCCUAAGGAGACGACUGCGGGUUCGAGUCCCGUACGGUCCG [A43C A69U A70C] | 1.03 |
| GUUCCGUUGGCGUAAUGGUAACGCGUCUCCCUCCUAAGGAGACGACAGCGGGUUCGACUCCCGCACGGAACG [A43C U47A G58C U64C] | ≤ 0.5 |
| GUUCCGUUGGCGUAAUGGUAACGCGUCUCCCUCCUAAGGAGACGACUGCGGGUUCGAGUCCCGUAGGGAACG [A43C C66G] | 0.603 |

| Variant | yeast fitness |
| --- | --- |
| GUUCCGUUGGCGUAAUGGUAACGCGUCUCCCUCCUAAGGAGACGACUGCGGGUUCGAGUCCCGUAAGGAACG [A43C C66A] | 0.699 |
| GUUCCGUUGGCGUAAUGGUAACGCGUCUCCCUCCUAAGGAGACGACUGCGGGUUCGAGUCCCGUACGGAUCG [A43C A70U] | 1.06 |
| GUUCCGUUGGCGUAAUGGUAACGCGUCUCCCUCCUAAGGAGACGACUGUGGGUUCGAGUCCCGUAUGGAACG [A43C C49U C66U] | 0.718 |
| GUUCCGUUGGCGUAAUGGUAACGCGUCUCCCUCCUAAGGAGUAGACUGCGGGUUCGACAUCCGUACGGAACG [A42U G58C U59A C60U] | 0.659 |
| GUUCCGUUGGCGUAAUGGUAACGCGUCUCCCUCCUAAGGAGUAGACUGCGGGUUCGAUUCCCGUACGCAACG [A42U G58U G68C] | ≤ 0.5 |
| GUUCCGUUGGCGUAAUGGUAACGCGUCUCCCUCCUAAGGAGUAGACUGCGGGUUCGAGUCCCCUACGGAACG [A42U G63C] | 0.715 |
| GUUCCGUUGGCGUAAUGGUAACGCGUCUCCCUCCUAAGGAGACGACUGCGGGUUCGAGUACCGUACGGAACG [A43C C60A] | 0.591 |
| GUUCCGUUGGCGUAAUGGUAACGCGUCUCCCUCCUAAGGAGACGACUGCGGGUUCGAGUGCCGUACGGAACG [A43C C60G] | 0.953 |
| GUUCCGUUGGCGUAAUGGUAACGCGUCUCCCUCCUAAGGAGUAGACCGCGAGUUCGAGUCCCGUACGGACCG [A42U U47C G51A A70C] | 0.502 |
| GUUCCGUUGGCGUAAUGGUAACGCGUCUCCCUCCUAAGGAGACGACUGCGGGUUCGAGUCCCGUACGAAACG [A43C G68A] | 0.922 |
| GUUCCGUUGGCGUAAUGGUAACGCGUCUCCCUCCUAAGGAGUAGACUGCGGGUUCGAGUCCCGUACGCAACG [A42U G68C] | 0.664 |
| GUUCCGUUGGCGUAAUGGUAACGCGUCUCCCUCCUAAGGAGUAGACUGCGGGUUCGAGUCCCGUACGUAACG [A42U G68U] | 0.744 |
| GUUCCGUUGGCGUAAUGGUAACGCGUCUCCCUCCUAAGGAGACCACUGCGGGUUGGAGUCCUGUACGGAACG [A43C G44C C55G C62U] | 0.661 |
| GUUCCGUUGGCGUAAUGGUAACGCGUCUCCCUCCUAAGGAGACGACUACGGGUUCGAGUCCCGUACGGAACG [A43C G48A] | 1.06 |
| GUUCCGUUGGCGUAAUGGUAACGCGUCUCCCUCCUAAGGAGACGACUGUGGGUUCGAGUCCGGUACGGAACG [A43C C49U C62G] | 0.561 |
| GUUCCGUUGGCGUAAUGGUAACGCGUCUCCCUCCUAAGGAGACGACUGCGGCUUCGAGUCCCGUACGGAACG [A43C G52C] | 0.74 |
| GUUCCGUUGGCGUAAUGGUAACGCGUCUCCCUCCUAAGGAGUAGACUGCGGGUUCGAGCCCCGUACGGAACG [A42U U59C] | 1.01 |
| GUUCCGUUGGCGUAAUGGUAACGCGUCUCCCUCCUAAGGAGUAGACUGCGGGUUCGAGACCCGUACGGAACG [A42U U59A] | 0.668 |
